≈ marks a conversion by molar mass, not a printed value.
Columns and labels:
Type in all cases: functional
Staphylococcus aureus [1] = assay: Antibacterial activity against Staphylococcus aureus ATCC 25923 after 18 to 24 hrs
Talaromyces marneffei [2] = assay: Antifungal activity against Penicillium marneffei after 48 hrs by two fold dilution technique
Outline: (§1)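 Broth MIC. Broth with log two-fold serial dilutions of compound was inoculated with about 1.6 × 10⁴–6 × 10⁴ c.f.u./ml of fungus and incubated 48 h at 35 °C. MIC is the lowest concentration arresting fungal growth.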

Aspergillus fumigatus [3] = assay: Ratio of MFC to MIC for Aspergillus fumigatus
Outline: (§2)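 MFC: 0.1 ml from each MIC tube was spread on agar and colonies were counted after 48 h at 35 °C. MFC is the lowest concentration killing 99.9% of the inoculum. The MFC/MIC ratio was then calculated to classify activity as fungistatic or fungicidal.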

[4] = system: Trichophyton mentagrophytes; assay: Ratio of MFC to MIC for Trichophyton mentagrophytes; outline: as §2
Aspergillus fumigatus [5] = assay: Antifungal activity against Aspergillus fumigatus after 48 hrs by two fold dilution technique; outline: as §1
Klebsiella pneumoniae [6] = assay: Antibacterial activity against Klebsiella pneumoniae after 18 to 24 hrs
Candida albicans [7] = assay: Antifungal activity against Candida albicans after 48 hrs by two fold dilution technique; outline: as §1
Talaromyces marneffei [8] = assay: Ratio of MFC to MIC for Penicillium marneffei; outline: as §2
Escherichia coli [9] = assay: Antibacterial activity against Escherichia coli ATCC 25922 after 24 hrs by two fold dilution technique; conditions: ATCC 25922, 24 h
Outline: (§3)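 Broth dilution MIC. Nutrient broth held log two-fold serial dilutions of compound and was inoculated with about 5 × 10⁵ c.f.u./ml of actively dividing bacteria. Incubation was 24 h at 37 °C, with growth checked visually and spectrophotometrically. MIC is the lowest concentration arresting growth.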

Staphylococcus aureus [10] = assay: Antibacterial activity against Staphylococcus aureus ATCC 25923 after 24 hrs by disc diffusion method
Outline: (§4)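 Agar disc diffusion. A standard inoculum of […] c.f.u./ml (0.5 McFarland) was spread evenly on agar. 6 mm Whatman no. 1 paper discs, dry-heat sterilized (140 °C, 1 h), were soaked in test compound and placed on nutrient agar. Plates were inverted and incubated 24 h at 37 °C. Read-out: diameter of the inhibition zone.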

Candida albicans [11] = assay: Antifungal activity against Candida albicans after 48 hrs by disk diffusion method
Outline: (§5)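 Agar well diffusion with compounds in DMSO. The dish was lawned with a saline spore suspension, excess decanted, and dried 1 h at 37 °C. Wells were punched. Read-out: inhibition zone in mm. Griseofulvin served as standard and DMSO as negative control.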

Streptococcus pyogenes [12] = assay: Antibacterial activity against Streptococcus pyogenes after 24 hrs by two fold dilution technique; outline: as §3
Aspergillus fumigatus [13] = assay: Antifungal activity against Aspergillus fumigatus after 48 hrs by disk diffusion method; outline: as §5
[14] = system: Trichophyton mentagrophytes; assay: Antifungal activity against Trichophyton mentagrophytes after 48 hrs by two fold dilution technique; outline: as §1
Escherichia coli [15] = assay: Antibacterial activity against Escherichia coli ATCC 25922 after 18 to 24 hrs
[16] = system: Trichophyton mentagrophytes; assay: Antifungal activity against Trichophyton mentagrophytes after 48 hrs by disk diffusion method; outline: as §5
Staphylococcus aureus [17] = assay: Antibacterial activity against Staphylococcus aureus ATCC 25923 after 24 hrs by two fold dilution technique; conditions: ATCC 25923, 24 h; outline: as §3
Talaromyces marneffei [18] = assay: Antifungal activity against Penicillium marneffei after 48 hrs by disk diffusion method; outline: as §5
Escherichia coli [19] = assay: Antibacterial activity against Escherichia coli ATCC 25922 after 24 hrs by disc diffusion method; outline: as §4
Klebsiella pneumoniae [20] = assay: Antibacterial activity against Klebsiella pneumoniae after 24 hrs by two fold dilution technique; outline: as §3
Pseudomonas aeruginosa [21] = assay: Antibacterial activity against Pseudomonas aeruginosa ATCC 27853 after 24 hrs by disc diffusion method; outline: as §4
Pseudomonas aeruginosa [22] = assay: Antibacterial activity against Pseudomonas aeruginosa ATCC 27853 after 24 hrs by two fold dilution technique; conditions: ATCC 27853, 24 h; outline: as §3
Pseudomonas aeruginosa [23] = assay: Antibacterial activity against Pseudomonas aeruginosa ATCC 27853 after 18 to 24 hrs
Klebsiella pneumoniae [24] = assay: Antibacterial activity against Klebsiella pneumoniae after 24 hrs by disc diffusion method; outline: as §4
Streptococcus pyogenes [25] = assay: Antibacterial activity against Streptococcus pyogenes after 18 to 24 hrs
Streptococcus pyogenes [26] = assay: Antibacterial activity against Streptococcus pyogenes after 24 hrs by disc diffusion method; outline: as §4
Candida albicans [27] = assay: Ratio of MFC to MIC for Candida albicans; outline: as §2
Escherichia coli [28] = assay: Antibacterial activity against Escherichia coli ATCC 25922 at 30 ug after 24 hrs by disc diffusion method; conditions: ATCC 25922, 24 h, read-out: DIZ; outline: as §4
Pseudomonas aeruginosa [29] = assay: Antibacterial activity against Pseudomonas aeruginosa ATCC 27853 at 30 ug after 24 hrs by disc diffusion method; conditions: ATCC 27853, 24 h, read-out: DIZ; outline: as §4
Streptococcus pyogenes [30] = assay: Antibacterial activity against Streptococcus pyogenes at 30 ug after 24 hrs by disc diffusion method; conditions: read-out: DIZ; outline: as §4
Klebsiella pneumoniae [31] = assay: Antibacterial activity against Klebsiella pneumoniae at 30 ug after 24 hrs by disc diffusion method; conditions: read-out: DIZ; outline: as §4
Staphylococcus aureus [32] = assay: Antibacterial activity against Staphylococcus aureus ATCC 25923 at 30 ug after 24 hrs by disc diffusion method; conditions: ATCC 25923, 24 h, read-out: DIZ
Outline: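 Disc diffusion. Inoculum of […] c.f.u./ml (0.5 McFarland) spread on sterile nutrient agar plates. 6 mm Whatman no. 1 paper discs, dry-heat sterilised at 140 °C for 1 h, soaked in a known concentration of compound, then placed on the agar. DMSO disc as negative control. Plates inverted, incubated 24 h at 37 °C. Zone of inhibition diameter measured in mm.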

| SMILES | MBC (Staphylococcus aureus [1]) | MFC (Talaromyces marneffei [2]) | MIC (Talaromyces marneffei [2]) | Ratio (Aspergillus fumigatus [3]) | Ratio [4] | MFC (Aspergillus fumigatus [5]) | MIC (Aspergillus fumigatus [5]) | MBC (Klebsiella pneumoniae [6]) | MFC (Candida albicans [7]) | MIC (Candida albicans [7]) | Ratio (Talaromyces marneffei [8]) | MIC (Escherichia coli [9]) | diameter of the inhibition zone (DIZ) (Staphylococcus aureus [10]) | MIC (Streptococcus pyogenes [12]) | MBC (Escherichia coli [15]) | MIC (Staphylococcus aureus [17]) | MIC (Klebsiella pneumoniae [20]) | MIC (Pseudomonas aeruginosa [22]) | MBC (Pseudomonas aeruginosa [23]) | MBC (Streptococcus pyogenes [25]) | also measured |
| --- | --- | --- | --- | --- | --- | --- | --- | --- | --- | --- | --- | --- | --- | --- | --- | --- | --- | --- | --- | --- | --- |
| C=CCCCCCCCCc1nnc(Nc2ccccc2)s1 | 25 µg/mL (≈ 79.2 µM) | 100 µg/mL (≈ 317 µM) | 25 µg/mL (≈ 79.2 µM) | 4 | 2 | 100 µg/mL (≈ 317 µM) | 25 µg/mL (≈ 79.2 µM) | 50 µg/mL (≈ 158 µM) | 50 µg/mL (≈ 158 µM) | 25.5 µg/mL (≈ 80.8 µM) | 4 | 25 µg/mL (≈ 79.2 µM) | 13.1 mm | 25 µg/mL (≈ 79.2 µM) | 100 µg/mL (≈ 317 µM) | 12.5 µg/mL (≈ 39.6 µM) | 25 µg/mL (≈ 79.2 µM) | 12.5 µg/mL (≈ 39.6 µM) | 25 µg/mL (≈ 79.2 µM) | 50 µg/mL (≈ 158 µM) | diameter of the inhibition zone (DIZ) (Candida albicans [11]): 19.5 mm; diameter of the inhibition zone (DIZ) (Aspergillus fumigatus [13]): 16.5 mm; MFC [14]: 50 µg/mL (≈ 158 µM); MIC [14]: 25 µg/mL (≈ 79.2 µM); diameter of the inhibition zone (DIZ) [16]: 14.1 mm; diameter of the inhibition zone (DIZ) (Talaromyces marneffei [18]): 10.2 mm; diameter of the inhibition zone (DIZ) (Escherichia coli [19]): 15.2 mm; diameter of the inhibition zone (DIZ) (Pseudomonas aeruginosa [21]): 17.2 mm; diameter of the inhibition zone (DIZ) (Klebsiella pneumoniae [24]): 12.8 mm; diameter of the inhibition zone (DIZ) (Streptococcus pyogenes [26]): 13.5 mm; Ratio (Candida albicans [27]): 2 |
| CCCCC/C=C\CCC(O)CCCCCCCc1nnc(Nc2ccccc2)s1 (stereo not drawn) | 12.5 µg/mL (≈ 29.1 µM) | 100 µg/mL (≈ 233 µM) | 25 µg/mL (≈ 58.2 µM) | 2 | 4 | 50 µg/mL (≈ 116 µM) | 25 µg/mL (≈ 58.2 µM) | 6.25 µg/mL (≈ 14.5 µM) | 50 µg/mL (≈ 116 µM) | 25 µg/mL (≈ 58.2 µM) | 4 | 6.25 µg/mL (≈ 14.5 µM) | 20.8 mm | 6.25 µg/mL (≈ 14.5 µM) | 12.5 µg/mL (≈ 29.1 µM) | 6.25 µg/mL (≈ 14.5 µM) | 6.25 µg/mL (≈ 14.5 µM) | 6.25 µg/mL (≈ 14.5 µM) | 25 µg/mL (≈ 58.2 µM) | 25 µg/mL (≈ 58.2 µM) | diameter of the inhibition zone (DIZ) (Candida albicans [11]): 24.9 mm; diameter of the inhibition zone (DIZ) (Aspergillus fumigatus [13]): 21.8 mm; MFC [14]: 100 µg/mL (≈ 233 µM); MIC [14]: 25 µg/mL (≈ 58.2 µM); diameter of the inhibition zone (DIZ) [16]: 19 mm; diameter of the inhibition zone (DIZ) (Talaromyces marneffei [18]): 15.2 mm; diameter of the inhibition zone (DIZ) (Escherichia coli [19]): 22.9 mm; diameter of the inhibition zone (DIZ) (Pseudomonas aeruginosa [21]): 25.9 mm; diameter of the inhibition zone (DIZ) (Klebsiella pneumoniae [24]): 19.9 mm; diameter of the inhibition zone (DIZ) (Streptococcus pyogenes [26]): 21.1 mm; Ratio (Candida albicans [27]): 2 |
| CCCCCCCC/C=C\CCCCCCCc1nnc(Nc2ccccc2)s1 | 25 µg/mL (≈ 60.4 µM) | 12.5 µg/mL (≈ 30.2 µM) | 6.25 µg/mL (≈ 15.1 µM) | 4 | 2 | 25 µg/mL (≈ 60.4 µM) | 6.25 µg/mL (≈ 15.1 µM) | 50 µg/mL (≈ 121 µM) | 12.5 µg/mL (≈ 30.2 µM) | 6.25 µg/mL (≈ 15.1 µM) | 2 | 25 µg/mL (≈ 60.4 µM) | 12.9 mm | 12.5 µg/mL (≈ 30.2 µM) | 50 µg/mL (≈ 121 µM) | 12.5 µg/mL (≈ 30.2 µM) | 25 µg/mL (≈ 60.4 µM) | 12.5 µg/mL (≈ 30.2 µM) | 25 µg/mL (≈ 60.4 µM) | 100 µg/mL (≈ 242 µM) | diameter of the inhibition zone (DIZ) (Candida albicans [11]): 27.2 mm; diameter of the inhibition zone (DIZ) (Aspergillus fumigatus [13]): 23.8 mm; MFC [14]: 12.5 µg/mL (≈ 30.2 µM); MIC [14]: 6.25 µg/mL (≈ 15.1 µM); diameter of the inhibition zone (DIZ) [16]: 20.3 mm; diameter of the inhibition zone (DIZ) (Talaromyces marneffei [18]): 16.1 mm; diameter of the inhibition zone (DIZ) (Escherichia coli [19]): 14.8 mm; diameter of the inhibition zone (DIZ) (Pseudomonas aeruginosa [21]): 16.3 mm; diameter of the inhibition zone (DIZ) (Klebsiella pneumoniae [24]): 12.1 mm; diameter of the inhibition zone (DIZ) (Streptococcus pyogenes [26]): 13.1 mm; Ratio (Candida albicans [27]): 2 |
| O=C(N[C@H](CO)[C@H](O)c1ccc([N+](=O)[O-])cc1)C(Cl)Cl [CHLORAMPHENICOL] | 12.5 µg/mL (≈ 38.7 µM) |  |  |  |  |  |  | 12.5 µg/mL (≈ 38.7 µM) |  |  |  | 6.25 µg/mL (≈ 19.3 µM) |  | 6.25 µg/mL (≈ 19.3 µM) | 12.5 µg/mL (≈ 38.7 µM) | 6.25 µg/mL (≈ 19.3 µM) | 6.25 µg/mL (≈ 19.3 µM) | 6.25 µg/mL (≈ 19.3 µM) | 12.5 µg/mL (≈ 38.7 µM) | 12.5 µg/mL (≈ 38.7 µM) | zone of inhibition at 30 µg/disc (Escherichia coli [28]): 27 mm; zone of inhibition at 30 µg/disc (Pseudomonas aeruginosa [29]): 32 mm; zone of inhibition at 30 µg/disc (Streptococcus pyogenes [30]): 23 mm; zone of inhibition at 30 µg/disc (Klebsiella pneumoniae [31]): 19 mm; zone of inhibition at 30 µg/disc (Staphylococcus aureus [32]): 22 mm |

— ChEMBL document CHEMBL1155415, “Synthesis, characterization, and in vitro antimicrobial activities of 5-alkenyl/hydroxyalkenyl-2-phenylamine-1,3,4-oxadiazoles and thiadiazoles” (2010)
